# Reference: ChEMBL document CHEMBL3421606, “Organoselenocyanates and symmetrical diselenides redox modulators: Design, synthesis and biological evaluation” (Eur J Med Chem, 2015)
# How the values were obtained:
# [1] = Antioxidant activity assessed as DPPH free radical scavenging activity after 30 mins by spectrophotometry; assay type: physicochemical; conditions: 0.5 h
# In short: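 Compounds in methanol at 1 mg/ml. 200 µL added to 0.4 ml of 0.1 mM DPPH in methanol. Kept 30 min in the dark, then absorbance read at 517 nm against a blank (methanol, no DPPH). Scavenging % = (A blank − A sample)/A blank x 100. Ascorbic acid and ebselen served as reference antioxidants.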
# [2] = Antioxidant activity assessed as glutathione peroxidase like activity after 3 mins by spectrophotometry; assay type: physicochemical; conditions: 0.05 h
# In short: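 NADPH-glutathione reductase coupled assay in 50 mM phosphate buffer with 0.1% Triton X-100, plus glutathione, glutathione reductase and NADPH. Compound at 41 µM; reaction started with 0.8 mM H2O2. A340 recorded over 3 min to give ΔA/min, background-corrected for H2O2+GSH and for compound colour. Ebselen 41 µM as reference.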
# [3] = system: HepG2; test: Cytotoxicity against human HepG2 cells after 48 hrs by MTT assay; assay type: functional, cell-based
# In short: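 HepG2 grown in DMEM with 10% calf serum at 37 °C. Seeded at 50,000 cells/mL, grown 2 days, then serial compound dilutions added for 48 h at 37 °C, 10% CO2. MTT at 0.5 mg/mL final for 2 h; formazan dissolved in DMSO and read at 590 nm. IC50 = concentration giving 50% of untreated-control absorbance, from dose-response curves, mean of two parallel experiments. 5-FU as reference.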
# [4] = Antioxidant activity assessed as bleomycin-Fe2+-induced DNA degradation after 1 hr by spectrophotometry; assay type: physicochemical
# In short: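 Mix of calf thymus DNA 0.5 mg/ml, bleomycin sulfate 0.05 mg/ml, MgCl2 5 mM, FeCl3 and test compound 2 mM, held 1 h at 37 °C. Stopped with EDTA, then 1% TBA and 25% HCl added, heated 80 °C 30 min. Cooled and centrifuged; TBA-reactive substances read at 532 nm as MDA equivalents. Ascorbic acid as reference. Means of 3 replicates.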
# [5] = system: Staphylococcus aureus; test: Antimicrobial activity against Staphylococcus aureus assessed as diameter of inhibition zone after 2 days by agar diffusion assay; assay type: functional
# In short: (§1)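 Agar well/disc diffusion. 100 µL of suspension, 1x10^8 CFU/mL bacteria on nutrient agar or 1x10^4 spores/mL C. albicans on potato dextrose agar. 6 mm paper discs soaked with 20 µl of 1 mg/ml compound (20 µg per disc), incubated at 30°C. Inhibition zone diameter (mm) read after 1 and 2 days. Ampicillin (bacteria) and clotrimazole (fungus) controls at the same concentration.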
# [6] = system: Staphylococcus aureus; test: Antimicrobial activity against Staphylococcus aureus assessed as diameter of inhibition zone after 2 days by agar diffusion assay relative to ampicillin; assay type: functional; parameters: concentration or dose not given beside the values
# In short: (§2)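 Agar diffusion with 6 mm discs carrying 20 µL of 1 mg/ml compound on nutrient agar seeded with 1x10^8 CFU/mL bacteria, incubated at 30°C. Ampicillin run the same way at the same concentration. % activity index = inhibition zone of compound / inhibition zone of ampicillin x 100.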
# [7] = system: Candida albicans; test: Antimicrobial activity against Candida albicans assessed as diameter of inhibition zone after 1 day by agar diffusion assay; assay type: functional; in short: as §1
# [8] = system: Escherichia coli; test: Antimicrobial activity against Escherichia coli assessed as diameter of inhibition zone after 2 days by agar diffusion assay; assay type: functional; in short: as §1
# [9] = system: Escherichia coli; test: Antimicrobial activity against Escherichia coli assessed as diameter of inhibition zone after 2 days by agar diffusion assay relative to ampicillin; assay type: functional; in short: as §2
# [10] = Homo sapiens, HepG2, 48 h, read-out: IC50
Structure (SMILES),Activity [1],Activity [2],"IC50 [3, 10] [µM]",OD [4],diameter of the inhibition zone (DIZ) [5] [mm],Activity_index [6] [%],IC50 ([3]; hepg2),diameter of the inhibition zone (DIZ) [7] [mm],diameter of the inhibition zone (DIZ) [8] [mm],Activity_index [9] [%]
N#C[Se]c1ccc(-n2[se]c3ccccc3c2=O)cc1,Active,Not Active,64,0.09,,,,,,
CC(C)C(C(=O)NC(C)(C)C)N(CCc1c[nH]c2ccccc12)C(=O)c1ccccc1[Se][Se]c1ccccc1C(=O)N(CCc1c[nH]c2ccccc12)C(C(=O)NC(C)(C)C)C(C)C (stereo not drawn),Not Active,Active,45,0.07,,,,,,
Cc1ccc(C(C(=O)NC(C)(C)C)N(CCc2c[nH]c3ccccc23)C(=O)c2ccccc2[Se][Se]c2ccccc2C(=O)N(CCc2c[nH]c3ccccc23)C(C(=O)NC(C)(C)C)c2ccc(C)cc2)cc1 (stereo not drawn),Not Active,Active,,0.073,12,55,Not Active,,,
CC(C)C(C(=O)NC(C)(C)C)N(Cc1ccccc1)C(=O)c1ccccc1[Se][Se]c1ccccc1C(=O)N(Cc1ccccc1)C(C(=O)NC(C)(C)C)C(C)C (stereo not drawn),Not Active,Active,,0.073,,,Not Active,,,
N#C[Se]c1ccc(NC(=O)/C=C\C(=O)O)cc1,Active,,5,0.051,16,73,,27,,
N#C[Se]c1ccc(N2C(=O)C=CC2=O)cc1,Not Active,Active,0.6,0.082,,,,,,
N#C[Se]c1ccc(NC(=O)CCC(=O)O)cc1,Active,,,0.053,15,68,Not Active,,,
N#C[Se]c1ccc(N2C(=O)CCC2=O)cc1,Not Active,,,0.065,21,95,Not Active,28,,
N#C[Se]c1ccc(NC(=O)CCCC(=O)O)cc1,Not Active,Active,7,0.068,20,91,,,,
N#C[Se]c1ccc(N2C(=O)CCCC2=O)cc1,Not Active,Active,47,0.078,,,,,,
O=C(O)/C=C\C(=O)Nc1ccc([Se][Se]c2ccc(NC(=O)/C=C\C(=O)O)cc2)cc1,Active,Active,3,0.089,21,95,,,,
O=C1C=CC(=O)N1c1ccc([Se][Se]c2ccc(N3C(=O)C=CC3=O)cc2)cc1,Active,Active,13,0.055,,,,,7,29
O=C(O)CCC(=O)Nc1ccc([Se][Se]c2ccc(NC(=O)CCC(=O)O)cc2)cc1,Active,Active,,0.088,20,91,Not Active,19,,
O=C1CCC(=O)N1c1ccc([Se][Se]c2ccc(N3C(=O)CCC3=O)cc2)cc1,Not Active,Active,14,0.074,14,64,,,,
O=C(O)CCCC(=O)Nc1ccc([Se][Se]c2ccc(NC(=O)CCCC(=O)O)cc2)cc1,Active,Active,67,0.083,20,91,,16,,
O=C1CCCC(=O)N1c1ccc([Se][Se]c2ccc(N3C(=O)CCCC3=O)cc2)cc1,Not Active,Active,35,0.09,21,90,,,,
O=c1c2ccccc2[se]n1-c1ccc([Se][Se]c2ccc(-n3[se]c4ccccc4c3=O)cc2)cc1,Active,Not Active,40,0.06,,,,,,
CC1(C)S[C@@H]2[C@H](NC(=O)[C@H](N)c3ccccc3)C(=O)N2[C@H]1C(=O)O [AMPICILLIN],,,,,22,,,,24,
O=C1O[C@H]([C@@H](O)CO)C(O)=C1O [ASCORBIC ACID],,,,0.062,,,,,,
Clc1ccccc1C(c1ccccc1)(c1ccccc1)n1ccnc1 [CLOTRIMAZOLE],,,,,,,,28,,
O=c1c2ccccc2[se]n1-c1ccccc1 [EBSELEN],Active,Active,,,,,,,,
O=c1[nH]cc(F)c(=O)[nH]1 [FLUOROURACIL],,,8,,,,,,,
